According to ChEMBL document CHEMBL2417481, “Regioselective synthesis of 6-substituted-2-amino-5-bromo-4(3H)-pyrimidinones and evaluation of their antiviral activity” (Eur J Med Chem, 2013):

Experiments:
Influenza B virus = assay: Antiviral activity against Influenza B virus infected in MDCK cells assessed as reduction in virus-induced cytopathogenicity; assay type: functional, organism-based
In short: (§1)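 Confluent cell monolayers (Vero, HeLa, HEL or MDCK, as named in each line) were infected with 100 CCID50 of virus while exposed to a range of compound concentrations. Cytopathicity was scored once it was complete in untreated infected controls.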

Influenza A virus [1] = assay: Antiviral activity against Influenza A virus […] infected in MDCK cells assessed as reduction in virus-induced cytopathogenicity; assay type: functional, organism-based; in short: as §1
Punta Toro virus = assay: Antiviral activity against Punta Toro virus infected in african green monkey Vero cells assessed as reduction in virus-induced cytopathogenicity; assay type: functional, organism-based; in short: as §1
Coxsackievirus B4 [2] = assay: Antiviral activity against Coxsackievirus B4 infected in african green monkey Vero cells assessed as reduction in virus-induced cytopathogenicity; assay type: functional, organism-based; conditions: Enterovirus B; in short: as §1
Sindbis virus = assay: Antiviral activity against Sindbis virus infected in african green monkey Vero cells assessed as reduction in virus-induced cytopathogenicity; assay type: functional, organism-based; in short: as §1
[3] = test system: Mammalian orthoreovirus 1; assay: Antiviral activity against Reovirus-1 infected in african green monkey Vero cells assessed as reduction in virus-induced cytopathogenicity; assay type: functional, organism-based; conditions: Mammalian orthoreovirus 1, Vero
In short: (§2)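 Confluent Vero monolayers in 96-well plates were inoculated with 100 CCID50 of virus together with varying compound concentrations. Cytopathicity was scored once it was complete in untreated virus-infected control cultures.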

Human respirovirus 3 = assay: Antiviral activity against Parainfluenza virus 3 infected in african green monkey Vero cells assessed as reduction in virus-induced cytopathogenicity; assay type: functional, organism-based; conditions: Human respirovirus 3, Vero; in short: as §2
[4] = test system: Respiratory syncytial virus; assay: Antiviral activity against Respiratory syncytial virus Long infected in human HeLa cells assessed as reduction in virus-induced cytopathogenicity; assay type: functional, organism-based; in short: as §1
Coxsackievirus B4 [5] = assay: Antiviral activity against Coxsackievirus B4 infected in human HeLa cells assessed as reduction in virus-induced cytopathogenicity; assay type: functional, organism-based; conditions: Enterovirus B; in short: as §1
Influenza A virus [6] = assay: Antiviral activity against Influenza A virus H1N1 infected in MDCK cells assessed as reduction in virus-induced cytopathogenicity; assay type: functional, organism-based; in short: as §1
[7] = test system: Vesicular stomatitis virus; assay: Antiviral activity against Vesicular stomatitis virus infected in human HeLa cells assessed as reduction in virus-induced cytopathogenicity; assay type: functional, organism-based; in short: as §1
Human alphaherpesvirus 1 [8] = assay: Antiviral activity against thymidine kinase negative […] Herpes simplex virus-1 KOS infected in human HEL cells assessed as reduction in virus-induced cytopathogenicity; assay type: functional, organism-based; conditions: Human alphaherpesvirus 1, KOS; in short: as §1
[9] = test system: Vesicular stomatitis virus; assay: Antiviral activity against Vesicular stomatitis virus infected in human HEL cells assessed as reduction in virus-induced cytopathogenicity; assay type: functional, organism-based; in short: as §1
Human alphaherpesvirus 2 = assay: Antiviral activity against Herpes simplex virus-2 G infected in human HEL cells assessed as reduction in virus-induced cytopathogenicity; assay type: functional, organism-based; conditions: Human alphaherpesvirus 2, strain G; in short: as §1
Human alphaherpesvirus 1 [10] = assay: Antiviral activity against Herpes simplex virus-1 KOS infected in human HEL cells assessed as reduction in virus-induced cytopathogenicity; assay type: functional, organism-based; conditions: Human alphaherpesvirus 1, KOS; in short: as §1
Felid alphaherpesvirus 1 = assay: Antiviral activity against Feline Herpes virus infected in cat CRFK cells assessed as inhibition of virus-induced cytopathic effect by MTS assay; assay type: functional, organism-based; conditions: Felid alphaherpesvirus 1, CRFK
Feline coronavirus = assay: Antiviral activity against Feline coronavirus infected in cat CRFK cells assessed as inhibition of virus-induced cytopathic effect by MTS assay; assay type: functional, organism-based; conditions: Alphacoronavirus 1, CRFK
Human alphaherpesvirus 3 [11] = assay: Antiviral activity against thymidine kinase negative Varicella-zoster virus 07-1 infected in human HEL cells assessed as reduction in the virus plaque formation; assay type: functional, organism-based; conditions: Human alphaherpesvirus 3, 07-1, HEL
In short: (§3)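 Confluent HEL fibroblast cultures received 20 PFU of VZV together with varying compound concentrations. Plaque formation was read when it reached completion in untreated virus controls.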

Human alphaherpesvirus 3 [12] = assay: Antiviral activity against thymidine kinase positive Varicella-zoster virus OKA infected in human HEL cells assessed as reduction in virus plaque formation; assay type: functional, cell-based, Human herpesvirus 3 strain Oka vaccine; conditions: Human alphaherpesvirus 3, OKA; in short: as §3
Cytomegalovirus [13] = assay: Antiviral activity against Cytomegalovirus Davis infected in human HEL cells assessed as reduction in virus plaque formation; assay type: functional, organism-based; conditions: Human betaherpesvirus 5, Davis
In short: (§4)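 Confluent HEL fibroblasts were inoculated with 100 PFU of CMV at graded compound concentrations. Plaques were counted once formation was complete in untreated infected controls.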

[14] = Cytotoxicity against MDCK cells assessed as morphological changes; assay type: cell-based, Canis lupus familiaris; conditions: dog
[15] = Cytotoxicity against african green monkey Vero cells assessed as morphological changes; assay type: cell-based; conditions: chlorocebus sabaeus
[16] = Cytotoxicity against human HeLa cells assessed as morphological changes; assay type: cell-based
[17] = Cytotoxicity against cat CRFK cells assessed as cell viability by MTS assay; assay type: cell-based, Felis catus
Cytomegalovirus [18] = assay: Antiviral activity against Cytomegalovirus AD-169 infected in human HEL cells assessed as reduction in virus plaque formation; assay type: functional, organism-based; conditions: Human betaherpesvirus 5, AD-169, HEL; in short: as §4
[19] = Cytotoxicity against human HEL cells assessed as morphological changes; assay type: cell-based

Cc1cc(C)c(/C=C/c2nc(N)[nH]c(=O)c2Br)c(C)c1 gave an EC50 (Influenza B virus) of over 20 µM, an EC50 (Influenza A virus [1]) of over 20 µM and an EC50 (Punta Toro virus) of over 20 µM. For the same compound, the EC50 (Coxsackievirus B4 [2]) was over 20 µM, the EC50 (Sindbis virus) was over 20 µM and the EC50 [3] was over 20 µM. It also gave an EC50 (Human respirovirus 3) of over 20 µM, an EC50 [4] of over 20 µM and an EC50 (Coxsackievirus B4 [5]) of over 20 µM. The EC50 (Influenza A virus [6]) was over 20 µM, the EC50 [7] was over 20 µM and the EC50 (Human alphaherpesvirus 1 [8]) was over 20 µM. For the same compound, the EC50 [9] was over 20 µM, the EC50 (Human alphaherpesvirus 2) was over 20 µM and the EC50 (Human alphaherpesvirus 1 [10]) was over 20 µM. It also gave an EC50 (Felid alphaherpesvirus 1) of 1.5 µM, an EC50 (Feline coronavirus) of over 20 µM and an EC50 (Human alphaherpesvirus 3 [11]) of 5.3 µM. The EC50 (Human alphaherpesvirus 3 [12]) was 2.5 µM, the EC50 (Cytomegalovirus [13]) was 8.9 µM and the MCC [14] was over 20 µM. It also gave an MCC [15] of 100 µM, an MCC [16] of 100 µM and an MCC [17] of 58 µM. For the same compound, the EC50 (Cytomegalovirus [18]) was 11 µM and the MCC [19] was over 20 µM.
